Laboratory results reported in ChEMBL document CHEMBL3994593, “Diterpenoids of the Cassane Type from Caesalpinia decapetala” (J Nat Prod, 2016).

What was measured:
Format in all cases: functional, cell-based
[1] = system: SW1990; experiment: Cytotoxicity against human SW1990 cells assessed as reduction in cell viability after 48 hrs by MTT assay; settings: SW1990, 48 h
Summary of the method: (§1)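 Cells grown in RPMI 1640 with 10% FBS, penicillin/streptomycin, at 37 °C, 5% CO2. Seeded at 5000 cells/well, compounds added after 24 h, then 48 h incubation; MTT formazan read at 570 nm. Five concentrations (50, 25, 10, 2.5, 1 μM), 0.5% DMSO final, triplicate experiments; IC50 as mean ± SEM. Gemcitabine and cisplatin as positive controls.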

[2] = system: HepG2; experiment: Cytotoxicity against human HepG2 cells assessed as reduction in cell viability after 48 hrs by MTT assay; settings: HepG2, 48 h; summary of the method: as §1
[3] = system: A2780; experiment: Cytotoxicity against human A2780 cells assessed as reduction in cell viability after 48 hrs by MTT assay; settings: A2780, 48 h; summary of the method: as §1
[4] = system: B16; experiment: Cytotoxicity against mouse B16 cells assessed as reduction in cell viability after 48 hrs by MTT assay; settings: B16, 48 h; summary of the method: as §1
[5] = system: Panc02; experiment: Cytotoxicity against mouse Panc02 cells assessed as reduction in cell viability after 48 hrs by MTT assay; settings: Panc02, 48 h; summary of the method: as §1
[6] = system: T-cell; experiment: Cytotoxicity against ConA-stimulated Balb/c mouse T cells assessed as reduction in cell viability after 48 hrs by MTT assay
Summary of the method: (§2)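 Splenocytes from three male Balb/c mice (4−6 weeks); T and B cells enriched on nylon-wool column, stimulated with 5 μg/mL ConA (T) or 10 μg/mL LPS (B). Then handled as the tumor-cell MTT assay: 48 h exposure, 570 nm read, five concentrations 1–50 μM, 0.5% DMSO final, triplicate. Cyclosporin A and mycophenolate mofetil as positive controls.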

[7] = system: B-cell; experiment: Cytotoxicity against LPS-stimulated Balb/c mouse B cells assessed as reduction in cell viability after 48 hrs by MTT assay; summary of the method: as §2

SMILES	IC50 [1]	IC50 [2]	IC50 [3]	IC50 [4]	IC50 [5]	IC50 [6]	IC50 [7]
COC(=O)[C@]1(C)CCC[C@@]2(COC(C)=O)[C@H]1[C@H](O)C[C@H]1[C@@H](C)c3ccoc3C[C@@H]12	2.9 to 8.9 µM	3.9 µM	> 10 µM	> 10 µM	> 10 µM	> 10 µM	> 10 µM
COC(=O)[C@]1(C)[C@@H](O)CC[C@@]23C(=O)O[C@H]4c5occc5[C@H](C)[C@H](CC[C@@H]12)[C@H]43	2.9 to 8.9 µM		> 10 µM	> 10 µM	> 10 µM	> 10 µM	> 10 µM
COC(=O)[C@]1(C)CCC[C@]23CO[C@H]4c5occc5[C@H](C)[C@@H]([C@H]42)[C@@H](OC(C)=O)C[C@H]31			> 10 µM	> 10 µM	> 10 µM	> 10 µM	> 10 µM
COC(=O)[C@]1(C)CCC[C@]23C(O)O[C@H](C[C@H]4[C@@H](C)c5ccoc5C[C@@H]42)[C@H]31 (some centres not stated)			> 10 µM	> 10 µM	> 10 µM	> 10 µM	> 10 µM
COC(=O)[C@@]1(C)[C@@H]2CC[C@@H]3[C@@H]4[C@@H](OC[C@@]42CC[C@@H]1O)c1occc1[C@@H]3C	2.9 to 8.9 µM		> 10 µM	> 10 µM	> 10 µM	> 10 µM	> 10 µM
C=C1CC[C@@H]2[C@](C)(CCC[C@]2(C)C(=O)O)[C@H]1/C=C/C(C)=O			> 10 µM	> 10 µM	> 10 µM	> 10 µM	> 10 µM
COC(=O)[C@]1(C)[C@@H](OC(C)=O)CC[C@@]23CO[C@H]4c5occc5[C@H](C)[C@H](CC[C@H]21)[C@H]43			> 10 µM	> 10 µM	> 10 µM	> 10 µM	> 10 µM
COC(=O)[C@@]1(C)[C@@H](OC(C)=O)CC[C@]2(C(=O)O)[C@H]3Cc4occc4[C@H](C)[C@@H]3CC[C@@H]12			> 10 µM	> 10 µM	> 10 µM	> 10 µM	> 10 µM
Nc1ccn([C@@H]2O[C@H](CO)[C@@H](O)C2(F)F)c(=O)n1 [GEMCITABINE]	2.3 µM						
COC(=O)[C@]1(C)CCC[C@]2(COC(C)=O)c3cc4occc4c(C)c3C[C@@H](OC(C)=O)[C@H]21	2.9 to 8.9 µM		> 10 µM	> 10 µM	> 10 µM	> 10 µM	> 10 µM
C=C1CC[C@@H]2[C@](C)(CCC[C@]2(C)C(=O)O)[C@H]1CC(=O)/C(C)=C/CO			> 10 µM	> 10 µM	> 10 µM	> 10 µM	> 10 µM
COC(=O)[C@]1(C)CCC[C@]23CO[C@H]4c5occc5[C@H](C)[C@@H]([C@H]42)[C@@H](O)C[C@H]31	2.9 to 8.9 µM		> 10 µM	> 10 µM	> 10 µM	> 10 µM	> 10 µM
COC(=O)[C@]1(C)[C@@H](OC(C)=O)CC[C@@]23C(=O)O[C@H]4c5occc5[C@H](C)[C@H](CC[C@@H]12)[C@H]43			> 10 µM	> 10 µM	> 10 µM	> 10 µM	> 10 µM
COC(=O)[C@]1(C)CCC[C@@]2(COC(C)=O)[C@H]1[C@H](O)C[C@H]1[C@@H](C)C3=CC(=O)O[C@]3(OC)C[C@@H]12			> 10 µM	> 10 µM	> 10 µM	> 10 µM	> 10 µM
